Test results taken from ChEMBL document CHEMBL1139553, “Synthesis of dehydroalanine fragments as thiostrepton side chain mimetics” (Bioorg Med Chem Lett, 2005).

What was measured:
Ribosome [1] = assay: Inhibition of bacterial translation by blocking the function of the ribosomal GTPase center at 400 uM concentration; type: subcellular; settings: Escherichia coli
Method in brief: (§1)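 Translation inhibition was tested at a single compound concentration, since limited solubility ruled out dose-response data at higher concentrations. Percent inhibition is the mean of three replicate experiments per compound (±10%).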

Ribosome [2] = assay: Inhibition of bacterial translation by blocking the function of the ribosomal GTPase center; type: subcellular, Escherichia coli
Ribosome [3] = assay: Inhibition of bacterial translation by blocking the function of the ribosomal GTPase center at 150 uM concentration; type: subcellular; settings: Escherichia coli; method in brief: as §1
Ribosome [4] = assay: Inhibition of bacterial translation by blocking the function of the ribosomal GTPase center at 15 uM concentration; type: subcellular; settings: Escherichia coli; method in brief: as §1
Ribosome [5] = assay: Inhibition of bacterial translation by blocking the function of the ribosomal GTPase center at 0.17 uM concentration; type: subcellular; settings: Escherichia coli; method in brief: as §1

Row | inhibition (Ribosome [1]) [%] | SMILES | further results
1 | 20 | C=C(NC(=O)c1csc(-c2cccnc2)n1)C(=O)N1CCC[C@H]1C(=O)OC | –
2 | – | C=C(NC(=O)c1csc(-c2cccnc2)n1)C(=O)N[C@@H](Cc1cn(C(=O)OC(C)(C)C)c2ccccc12)C(=O)OC | IC50 (Ribosome [2]): 40 µM
3 | 4 | C=C(NC(=O)c1ccccn1)C(=O)N1CCC[C@H]1C(=O)OC | –
4 | 25 | C=C(NC(=O)c1cnccn1)C(=O)N1CCC[C@H]1C(=O)OC | –
5 | – | C=C(NC(=O)c1cnccn1)C(=O)N[C@@H](Cc1cn(C(=O)OC(C)(C)C)c2ccccc12)C(=O)OC | inhibition (Ribosome [3]): 10%
6 | 30 | C=C(NC(=O)c1csc(-c2cccnc2)n1)C(=O)N[C@@H](COC(C)(C)C)C(=O)OC | –
7 | 15 | C=C(NC(=O)c1cnccn1)C(=O)N[C@@H](COC(C)(C)C)C(=O)OC | –
8 | – | C=C(NC(=O)c1csc(-c2ccncc2)n1)C(=O)N[C@@H](COC(C)(C)C)C(=O)OC | inhibition (Ribosome [3]): 5%
9 | – | C=C(NC(=O)c1csc(-c2cccnc2)n1)C(=O)N[C@@H](Cc1c[nH]c2ccccc12)C(=O)OC | inhibition (Ribosome [4]): 20%
10 | 30 | C=C(NC(=O)c1cnccn1)C(=O)NC(=C)C(=O)OC | –
11 | 40 | C=C(NC(=O)c1ccccn1)C(=O)N[C@@H](COC(C)(C)C)C(=O)OC | –
12 | – | C=C(NC(=O)C(=C)NC(=O)c1csc(C2=N[C@@H]3c4csc(n4)[C@H]4NC(=O)c5csc(n5)[C@H]([C@](C)(O)[C@@H](C)O)NC(=O)[C@H]5CSC(=N5)/C(=C/C)NC(=O)[C@H]([C@@H](C)O)NC(=O)c5csc(n5)[C@]3(CC2)NC(=O)[C@H](C)NC(=O)C(=C)NC(=O)[C@H](C)NC(=O)[C@H]([C@@H](C)CC)N[C@@H]2C=Cc3c([C@H](C)O)cc(nc3[C@H]2O)C(=O)O[C@@H]4C)n1)C(N)=O | inhibition (Ribosome [5]): 50%
13 | – | C=C(NC(=O)c1ccccn1)C(=O)N[C@@H](Cc1cn(C(=O)OC(C)(C)C)c2ccccc12)C(=O)OC | inhibition (Ribosome [3]): 20%
